The source of these data is PMC5480654 (Cancer Growth and Metastasis, 2017).

Data set [1] deals with MDA-MB-231 cells. Type of data set: in vivo, mouse. As to conditions: 15 mg/kg ip every other day. The gist of the method: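 Six-week-old female NSG mice, in groups of 4, received 2 × 10^6 cells (grown in RPMI with 5% FBS) into the fourth mammary fat pad. Tumors grew for 2 weeks before stapled peptide treatment began, given intraperitoneally every other day for 5 weeks, […]. Mice were then euthanized and the dissected tumors were weighed individually.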

The nature of data set [2]: Tolerability in treated NSG mice. Type of data set: in vivo, mouse.
The subject of data set [3] is MDA-MB-231 cells. As to the kind of experiment: Ki67 and CD31 staining of primary tumors. Type of data set: in vivo, mouse.
Another data set has as its system breast cancer cells. As to the kind of experiment: Cell proliferation in vitro. Type of data set: cell-based.
Data set [4] can be described thus: Biodistribution of I125-labeled peptides. The class given is in vivo, mouse.
Data set [5] can be described thus: Blood clearance of I125-labeled peptides. Type of data set: in vivo, mouse. As to conditions: calculated by the authors, stated in Discussion. The gist of the method: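 Peptides were iodinated with I125 on iodination beads (1 bead per 50 µg peptide): I125 was preincubated with the beads for 5 min, then peptide in PBS was added for 15 to 20 min. Free label was removed on 1K-cutoff filters, and labeling efficiency was checked by TLC (85% methanol). Dosing was i.v. via the tail vein, with blood drawn from the opposite vein at 5, 30, 60 min, 3 h and 24 h (3 animals). Blood was weighed, gamma-counted and expressed as activity/g to derive half-life.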

A further data set concerns WASF3. To be noted: in vitro; cited from earlier work.

In the case of “FAM-PEG3-LEK*TNS* LAKIIRQL (sidechain bridge or staple) [WAHM1]”, in the data set on MDA-MB-231 cells [1] (5 weeks, vs control tumors), the “weight of the tumors at conclusion of treatment” value is recorded as “significant reduction”. Besides, in the data set with MDA-MB-231 cells [1] (5 weeks, vs vehicle control), the “number of surface tumor nodules on the lungs” value is listed as “significant reduction in the number of surface tumor nodules”. In addition, in the data set on MDA-MB-231 cells [1] (after 5 weeks, vs DMSO vehicle), the “dissemination of tumor cells (bioluminescence imaging)” value was “significant reduction in the observed extent of dissemination of tumor cells”. For the same substance, in data set [2] (15 mg/kg ip every other day, 5 weeks), the “overall body weight at conclusion of treatment” value is “reduced”. In addition, the “morbidity at the higher dose” value in data set [2] (30 mg/kg ip every other day, after 2 weeks, dose discontinued) is “significant morbidity and weight loss”. The “Ki67 staining of primary tumors (proliferation potential)” value with MDA-MB-231 cells [3] (WAHM1-treated vs control mice, printed as 25% vs 22%, no significant difference) is on record as 25%. For the same substance, the “number and size of microvessels in the primary tumors (anti-CD31)” value in the data set with MDA-MB-231 cells [3] (after 5 weeks, vs vehicle alone) was “significant reduction after 5 weeks in the number and size of microvessels”. In the data set with breast cancer cells, the “effect on cell proliferation” value was “does not affect cell proliferation”. Moreover, the “tumor uptake, WAHM1 compared with WANT3-v1” value in data set [4] (I125-labeled Tyr-N-term versions, SPECT) was “significantly greater than for the WANT3-v1 peptide”. Besides, the “radioactivity per gram of tissue (gamma counting)” value in data set [4] (I125-labeled peptide, organs and tumor isolated after 72 h) is reported as “significant uptake in tumors after 72 hours”. Moreover, the “retention time in the blood system” value in data set [5] was ~ 30 minutes. Moreover, the “phosphoactivation of WASF3” value with WASF3 is “suppresses phosphoactivation of WASF3”.
